Drawing on ChEMBL document CHEMBL4725347, “Discovery of a Monoiodo Aza-BODIPY Near-Infrared Photosensitizer: in vitro and in vivo Evaluation for Photodynamic Therapy” (J Med Chem, 2020), this text covers IC50, fold change (FC) and Activity for 13 molecules.

The subject of one data set is MCF7. The data set can be described thus: Phototoxicity against human MCF7 cells assessed as reduction in cell viability preincubated for 3 hrs followed by 54 J/cm2 light irradiation and measured after 24 hrs by MTT assay. The class given is functional, cell-based. The settings on record: MCF7, light or radiation study. In a few lines: (§1)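 PS formulated in PBS containing Cremophor EL/1,2-propanediol (10:3, v:v) after THF removal, filtered, with concentration confirmed by UV-Vis. Cells were grown in DMEM with 10% FBS and seeded at 3×10^3 per well overnight. They were incubated with PS for 3 h, irradiated at λ > 590 nm, kept 24 h at 37 °C, then given MTT (0.5 mg/mL, 4 h) with DMSO solubilization and A490 read-out.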
For orientation: Tetrazolium dyes change colour on reduction, which living cells bring about.

The nature of data set [1]: Induction of singlet oxygen generation in N,N-dimethylformamide assessed as relative rate of DPBF degradation to MB at 1 uM irradiated with 90 mW/cm2 halogen light. The class given is functional. In a few lines:
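Singlet oxygen generation measured with 1,3-diphenylisobenzofuran (DPBF) as scavenger. The decrease in DPBF absorbance at 411 nm was monitored over time during light irradiation, and the photodegradation rate was calculated.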

For the next data set, the system named is HeLa. The data set can be described thus: Phototoxicity against human HeLa cells assessed as reduction in cell viability preincubated for 3 hrs followed by 54 J/cm2 light irradiation and measured after 24 hrs by MTT assay. The class given is functional, cell-based. To be noted: light or radiation study. In a few lines: as §1
For another data set, the system named is SW480. The experiment in a line: Phototoxicity against human SW480 cells assessed as reduction in cell viability preincubated for 3 hrs followed by 54 J/cm2 light irradiation and measured after 24 hrs by MTT assay. The format is functional, cell-based. To be noted: SW480, light or radiation study. In a few lines: as §1
The nature of data set [2]: Absorption property of the compound in chloroform assessed as absorption coefficient by UV-visible spectrophotometric method. The format is physicochemical. In a few lines: (§2)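 Electronic absorption spectra recorded by UV-visible spectrophotometry at room temperature. Solvents were chloroform, isopropanol, acetonitrile, DMF, and PBS buffer containing 1% Cremophor EL/1,2-propanediol (10:3, v:v). Chloroform data were referenced to the non-halogenated parent dye.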

A short description of data set [3]: Absorption property of the compound in chloroform assessed as hypsochromic shift by measuring maximum absorption wavelength by UV-visible spectrophotometric method. The class given is physicochemical. In a few lines: as §2
A short description of data set [4]: Emission property of the compound in chloroform assessed as maximum emission wavelength by fluorescence spectrophotometric method. The class given is physicochemical. In a few lines: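 Fluorescence spectrum recorded in chloroform by fluorescence spectrophotometer at room temperature.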
Data set [5] is described as follows: Dark toxicity in human SW480 cells assessed as reduction in cell viability after 3 hrs by MTT assay. The class given is cell-based.
Data set [6] is described as follows: Dark toxicity in human HeLa cells assessed as reduction in cell viability after 3 hrs by MTT assay. The format is cell-based. In a few lines: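 Compound was formulated with Cremophor EL/1,2-propanediol in PBS, filtered, and its concentration confirmed by UV-Vis. HeLa cells in DMEM with 10% FBS at 37 °C, 5% CO2 were seeded at 3×10^3 cells/well and adhered overnight. Cells were exposed to graded concentrations for 3 h without light, incubated 24 h, then MTT 0.5 mg/mL for 4 h; formazan dissolved in DMSO, A490 read.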

The nature of data set [7]: Dark toxicity in human MCF7 cells assessed as reduction in cell viability after 3 hrs by MTT assay. The format is cell-based.

As usually defined, the IC50 is the concentration that inhibits the measured activity by half.

Regarding `COc1ccc(C2=[N+]3C(=Nc4c(-c5ccccc5)c5c(n4[B-]3(F)F)-c3ccc(OC)cc3CC5)C(c3ccccc3)=C2Br)cc1`, the IC50 stood at 4.5 µM with MCF7, 0.83 µM with HeLa and 1.9 µM with SW480. Also, in data set [1], the fold change (FC) came out at 0.17. For the same molecule, the Activity turned out to be 90300 M⁻¹ cm⁻¹ in [2], 692 nm in [3] and 724 nm in data set [4]. The IC50 at 3 h in data set [5], in data set [6] and in data set [7] was greater than 50 µM in each case.
In the case of `Cc1ccc(C2=[N+]3C(=Nc4c(-c5ccccc5)cc(-c5ccc(C)cc5)n4[B-]3(F)F)C(c3ccccc3)=C2I)cc1`, the IC50 in the data set with MCF7 worked out at 1.2 µM; in the data set with HeLa, 2.6 µM; in the data set with SW480, 12.4 µM. Further, the fold change (FC) in [1] stood at 0.26. The results for the Activity in data set [2], in data set [3] and in [4] were 89600 M⁻¹ cm⁻¹, 659 nm and 690 nm, respectively. The IC50 at 3 h in data set [5], in [6] and in [7] was greater than 50 µM in each case.
Consider `Cc1ccc(C2=[N+]3C(=Nc4c(-c5ccccc5)c(I)c(-c5ccc(C)cc5)n4[B-]3(F)F)C(c3ccccc3)=C2I)cc1`, for which the figures for the IC50 with MCF7, with HeLa and with SW480 were 5.3 µM, 13.4 µM and greater than 25 µM, respectively. For the same molecule, in data set [1], the fold change (FC) was 0.28. Besides, the Activity is 92000 M⁻¹ cm⁻¹ in data set [2], 662 nm in [3] and 688 nm in data set [4]. Also, the IC50 at 3 h in [5], in [6] and in [7] was greater than 50 µM throughout.
In the case of `COc1ccc2c(c1)CCc1c(-c3ccccc3)c3n(c1-2)[B-](F)(F)[N+]1=C(c2cccs2)C(I)=C(c2ccccc2)C1=N3`, the IC50 in the data set on MCF7 is 0.75 µM; with HeLa it was 0.46 µM; in the data set with SW480, 0.83 µM. Moreover, the fold change (FC) in data set [1] is 0.37. Moreover, the Activity in [2] came to 81500 M⁻¹ cm⁻¹; in [3] it was 695 nm; in data set [4] it was 740 nm. The IC50 at 3 h in data set [5], in data set [6] and in [7] was greater than 50 µM throughout.
Regarding `Cc1ccc(C2=[N+]3C(=Nc4c(-c5ccccc5)c(I)c(-c5ccc(C)s5)n4[B-]3(F)F)C(c3ccccc3)=C2I)s1`, the IC50 in the data set on MCF7 was 16.4 µM; in the data set with HeLa, greater than 25 µM; in the data set on SW480, greater than 25 µM. The fold change (FC) in [1] stood at 0.36. The Activity was determined as 91300 M⁻¹ cm⁻¹ in data set [2], 732 nm in [3] and 768 nm in [4]. In addition, the IC50 at 3 h in data set [5], in data set [6] and in [7] was greater than 50 µM in each case.
For `COc1ccc2c(c1)CCc1c(-c3ccccc3)c3n(c1-2)[B-](F)(F)[N+]1=C(c2ccc(C)cc2)C(I)=C(c2ccccc2)C1=N3`, the IC50 with MCF7 came out at 0.41 µM; in the data set on HeLa, 0.11 µM; with SW480, 0.66 µM. Further, in data set [1], the fold change (FC) came to 0.25. The Activity in [2] worked out at 110000 M⁻¹ cm⁻¹; in data set [3], 682 nm; in data set [4] it was 709 nm. Further, the IC50 at 3 h in [5], in [6] and in data set [7] was greater than 50 µM throughout.
Take `COc1ccc(C2=[N+]3C(=Nc4c(-c5ccccc5)c5c(n4[B-]3(F)F)-c3ccc(OC)cc3CC5)C(c3ccccc3)=C2I)cc1`: the IC50 in the data set on MCF7 is 0.14 µM; with HeLa it was 0.081 µM; in the data set on SW480, 0.12 µM. In addition, the fold change (FC) in data set [1] was 1.2. For the same molecule, the Activity in data set [2] was 101300 M⁻¹ cm⁻¹; in data set [3], 689 nm; in data set [4], 725 nm. For the same molecule, the IC50 at 3 h in data set [5], in data set [6] and in data set [7] was greater than 50 µM in each case.
`Cc1ccc(C2=[N+]3C(=Nc4c(-c5ccccc5)cc(-c5ccc(C)s5)n4[B-]3(F)F)C(c3ccccc3)=C2I)s1`: the IC50 was 7.7 µM with MCF7, 15.6 µM in the data set with HeLa and 20.6 µM in the data set with SW480. Further, the fold change (FC) in [1] amounted to 0.32. Besides, the Activity worked out at 71700 M⁻¹ cm⁻¹ in data set [2], 732 nm in data set [3] and 766 nm in data set [4]. Also, the IC50 at 3 h in [5], in data set [6] and in data set [7] was greater than 50 µM in each case.
For the molecule `COc1ccc2c(c1)CCc1c(-c3ccccc3)c3n(c1-2)[B-](F)(F)[N+]1=C(c2ccc(C)cc2)C(Br)=C(c2ccccc2)C1=N3`, the values for the IC50 in the data set on MCF7, with HeLa and in the data set on SW480 were 8.1 µM, 1.2 µM and 15.6 µM, respectively. In addition, in data set [1], the fold change (FC) was determined as 0.14. The Activity in data set [2] amounted to 104400 M⁻¹ cm⁻¹; in [3], 682 nm; in data set [4] it was 709 nm. Moreover, the IC50 at 3 h in data set [5], in data set [6] and in data set [7] was greater than 50 µM in each case.
On to `Cc1ccc(C2=[N+]3C(=Nc4c(-c5ccccc5)c(Br)c(-c5ccc(C)cc5)n4[B-]3(F)F)C(c3ccccc3)=C2Br)cc1`, for which the IC50 in the data set on MCF7 is 1.5 µM; in the data set with HeLa, 4.3 µM; with SW480, 16.1 µM. For the same molecule, in data set [1], the fold change (FC) worked out at 0.22. Also, the Activity in [2] amounted to 79900 M⁻¹ cm⁻¹; in [3] it was 658 nm; in data set [4] it was 685 nm. For the same molecule, the IC50 at 3 h in data set [5], in data set [6] and in data set [7] was greater than 50 µM each time.
`COc1ccc2c(c1)CCc1c(-c3ccccc3)c3n(c1-2)[B-](F)(F)[N+]1=C(c2ccc(C)s2)C(Br)=C(c2ccccc2)C1=N3`: the IC50 with MCF7 was greater than 25 µM; in the data set with HeLa, 22.6 µM; with SW480 it was greater than 25 µM. The fold change (FC) in data set [1] was 0.14. The values for the Activity in data set [2], in [3] and in data set [4] were 73700 M⁻¹ cm⁻¹, 714 nm and 753 nm, respectively. Further, the IC50 at 3 h in [5], in data set [6] and in data set [7] was greater than 50 µM throughout.
For `Cc1ccc(C2=[N+]3C(=Nc4c(-c5ccccc5)cc(-c5ccc(C)cc5)n4[B-]3(F)F)C(c3ccccc3)=C2Br)cc1`, the values for the IC50 in the data set with MCF7, in the data set with HeLa and with SW480 were 2.6 µM, 7.2 µM and greater than 25 µM, respectively. In data set [1], the fold change (FC) was 0.12. The Activity in data set [2] came out at 83600 M⁻¹ cm⁻¹; in [3] it was 658 nm; in data set [4], 685 nm. Further, the IC50 at 3 h in data set [5], in [6] and in data set [7] was greater than 50 µM each time.
With `COc1ccc2c(c1)CCc1c(-c3ccccc3)c3n(c1-2)[B-](F)(F)[N+]1=C(c2ccc(C)s2)C(I)=C(c2ccccc2)C1=N3`, the IC50 in the data set with MCF7 was found to be 16.6 µM; with HeLa, 12.3 µM; with SW480 it was 21.4 µM. Besides, in data set [1], the fold change (FC) was found to be 0.42. Also, the Activity stood at 76900 M⁻¹ cm⁻¹ in data set [2], 716 nm in [3] and 756 nm in [4]. The IC50 at 3 h in [5], in data set [6] and in data set [7] was greater than 50 µM each time.
